The format of data set [1] is physicochemical. The settings on record: CD at 220 nm, protein 7 μM, 50 mM Tris–HCl pH 7.5, 150 mM NaCl, 0.1% β‐mercaptoethanol.
Data set [2] is described as follows: Secondary structural content by CD spectroscopy. Format: physicochemical. To be noted: 25 °C, protein 5 μM, 50 mM Tris–HCl pH 7.5, 150 mM NaCl, 0.1% β‐mercaptoethanol, CDSSTR.
For data set [3], the system named is C‐terminal domain of the HCoV‐229E N protein. As to the kind of experiment: Sedimentation velocity analytical ultracentrifugation: self-association. Format: binding. To be noted: N245–389 in the absence of the C‐terminal tail peptide. The procedure, abridged: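 C-terminal His6-tagged N-protein domain (residues 245–389) was bacterially expressed (1 mM IPTG, 37 °C, 6 h) and purified on Ni–NTA. Runs were at 20 °C and 42,000 rpm, read at 280 nm every 420 s, at 50, 30 and 10 μM protein in 50 mM Tris–HCl pH 7.5, 150 mM NaCl, 0.1% β-mercaptoethanol. Data were fit to a continuous size distribution (0.1–20.0 S).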

B1: N245–370: truncated C‐terminal domain of the HCoV‐229E N protein, extended C‐terminal tail that includes residue 370 (protein)
chain: QKPRWKRQPNDDVTSNVTQCFGPRDLDHNFGSAGVVANGVKAKGYPQFAELVPSTAAMLFDSHIVSKESGNTVVLTFTTRVTVPKDHPHLGKFLEELNAFTREMQQHPLLNPSALEFNPSQTSPAT
modifications: left off: His6, C-terminal, state not stated
Turning to B1, the “melting temperature (Tm)” value in data set [1] is 36.2 °C. Further, in data set [2], the “Disordered (random coil) content” value was 17%, the Helix content stood at 46%, the Sheet content is 23% and the Turn content is reported as 14%.

B2: N245–389: truncated C‐terminal domain of the HCoV‐229E N protein, extended C‐terminal tail that includes residue 389 (protein)
chain: QKPRWKRQPNDDVTSNVTQCFGPRDLDHNFGSAGVVANGVKAKGYPQFAELVPSTAAMLFDSHIVSKESGNTVVLTFTTRVTVPKDHPHLGKFLEELNAFTREMQQHPLLNPSALEFNPSQTSPATAEPVRDEVSIETDIIDEVN
modifications: left off: His6, C-terminal, state not stated
With B2, the “melting temperature (Tm)” value in data set [1] was “above 70 °C”. Further, the S-value of dimer entry in data set [3] (20 °C, dimer) was “approximately 2.85”. For the same molecule, the S-value of octamer in data set [3] (20 °C, octamer) is listed as roughly 7.75. The S-value of tetramer in data set [3] (20 °C, tetramer) is roughly 5.30. Further, in data set [3] (dimer), the “molecular mass corresponding to S-value, dimer” value came to 31 kDa. In data set [3] (octamer), the “molecular mass corresponding to S-value, octamer” value was determined as 131 kDa. In addition, the “molecular mass corresponding to S-value, tetramer” value in data set [3] (tetramer) amounted to 69 kDa. For the same molecule, in data set [2], the “Disordered (random coil) content” value worked out at 13%, the Helix content stood at 45%, the Sheet content was 26% and the Turn content is recorded as 16%.

B3: N245–382: truncated C‐terminal domain of the HCoV‐229E N protein, extended C‐terminal tail that includes residue 382 (protein)
chain: QKPRWKRQPNDDVTSNVTQCFGPRDLDHNFGSAGVVANGVKAKGYPQFAELVPSTAAMLFDSHIVSKESGNTVVLTFTTRVTVPKDHPHLGKFLEELNAFTREMQQHPLLNPSALEFNPSQTSPATAEPVRDEVSIET
modifications: left off: His6, C-terminal, state not stated
On to B3, for which, in data set [1], the “melting temperature (Tm)” value was “above 70 °C”. In data set [2], the “Disordered (random coil) content” value amounted to 13%, the Helix content is recorded as 43%, the Sheet content is listed as 25% and the Turn content was 19%.

B4: N245–376: truncated C‐terminal domain of the HCoV‐229E N protein, extended C‐terminal tail that includes residue 376 (protein)
chain: QKPRWKRQPNDDVTSNVTQCFGPRDLDHNFGSAGVVANGVKAKGYPQFAELVPSTAAMLFDSHIVSKESGNTVVLTFTTRVTVPKDHPHLGKFLEELNAFTREMQQHPLLNPSALEFNPSQTSPATAEPVRD
modifications: left off: His6, C-terminal, state not stated
In the case of B4, in data set [1], the “melting temperature (Tm)” value was 36.7 °C. In data set [2], the “Disordered (random coil) content” value came out at 15%, the Helix content was found to be 47%, the Sheet content stood at 22% and the Turn content turned out to be 16%.

The values above are taken from PMC7089611 (Febs Letters, 2012).
